# Assays:
# [1] = molecular target: T1, Somatostatin receptor type 3 (Homo sapiens, UniProt P32745); assay: In vitro inhibition of [125I][Leu8,D-Trp22,Tyr25] somatostatin 28 binding to human somatostatin receptor type 3 expressed in CCL39 cells; (n=5); assay type: cell-based
# [2] = molecular target: T2, Somatostatin receptor type 1 (Homo sapiens, UniProt P30872); assay: In vitro inhibition of [125I][Leu8,D-Trp22,Tyr25] somatostatin 28 binding to human somatostatin receptor type 1 expressed in CHO-K1 cells; (n=5); assay type: cell-based
# T2 sequence (P30872 whole entry): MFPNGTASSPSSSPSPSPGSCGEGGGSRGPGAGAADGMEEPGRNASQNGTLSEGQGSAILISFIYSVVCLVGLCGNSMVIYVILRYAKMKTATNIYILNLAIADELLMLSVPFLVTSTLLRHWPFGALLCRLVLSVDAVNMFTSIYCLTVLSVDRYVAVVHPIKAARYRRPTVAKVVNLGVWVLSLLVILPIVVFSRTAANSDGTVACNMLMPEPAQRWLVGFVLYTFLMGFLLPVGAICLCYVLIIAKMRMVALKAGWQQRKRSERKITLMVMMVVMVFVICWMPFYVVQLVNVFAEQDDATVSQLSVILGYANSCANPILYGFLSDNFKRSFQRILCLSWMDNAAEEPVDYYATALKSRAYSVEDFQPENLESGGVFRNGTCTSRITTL
# [3] = molecular target: T3, Somatostatin receptor type 4 (Homo sapiens, UniProt P31391); assay: In vitro inhibition of [125I][Leu8,D-Trp22,Tyr25] somatostatin 28 binding to human somatostatin receptor type 4 expressed in CCL39 cells; (n=5); assay type: cell-based
# T3 sequence (P31391 whole entry): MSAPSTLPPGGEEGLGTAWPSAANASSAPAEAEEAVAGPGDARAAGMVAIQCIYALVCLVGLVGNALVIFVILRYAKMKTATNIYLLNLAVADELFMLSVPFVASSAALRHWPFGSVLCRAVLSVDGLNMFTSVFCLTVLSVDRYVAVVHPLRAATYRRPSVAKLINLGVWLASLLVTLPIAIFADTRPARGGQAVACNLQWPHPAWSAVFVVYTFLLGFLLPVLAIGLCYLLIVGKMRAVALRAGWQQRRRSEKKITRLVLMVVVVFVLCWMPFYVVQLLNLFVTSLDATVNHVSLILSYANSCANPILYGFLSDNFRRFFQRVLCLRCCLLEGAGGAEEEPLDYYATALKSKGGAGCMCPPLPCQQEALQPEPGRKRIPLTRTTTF
# [4] = molecular target: T4, Somatostatin receptor type 2 (Homo sapiens, UniProt P30874); assay: In vitro inhibition of [125I][Leu8,D-Trp22,Tyr25] somatostatin 28 binding to human somatostatin receptor type 2 expressed in CCL39 cells; (n=3); assay type: cell-based
# T4 sequence (P30874 whole entry): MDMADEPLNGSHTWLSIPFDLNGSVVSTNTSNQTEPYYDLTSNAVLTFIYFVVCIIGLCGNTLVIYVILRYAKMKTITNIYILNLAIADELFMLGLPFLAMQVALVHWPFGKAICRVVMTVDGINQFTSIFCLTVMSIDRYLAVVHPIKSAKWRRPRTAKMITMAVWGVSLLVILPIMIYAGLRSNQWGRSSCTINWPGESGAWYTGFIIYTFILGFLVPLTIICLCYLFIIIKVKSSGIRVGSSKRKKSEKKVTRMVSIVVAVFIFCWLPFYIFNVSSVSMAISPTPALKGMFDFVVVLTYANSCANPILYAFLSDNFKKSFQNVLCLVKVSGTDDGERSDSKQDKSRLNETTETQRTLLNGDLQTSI
# [5] = molecular target: T2, Somatostatin receptor type 1; assay: In vitro inhibition of [125I][Leu8,D-Trp22,Tyr25] somatostatin 28 binding to human somatostatin receptor type 1 expressed in CHO-K1 cells; (n=3); assay type: cell-based; details: cho-k1
# [6] = molecular target: T1, Somatostatin receptor type 3; assay: In vitro inhibition of [125I][Leu8,D-Trp22,Tyr25] somatostatin 28 binding to human somatostatin receptor type 3 expressed in CCL39 cells; (n=3); assay type: cell-based; details: ccl39
# [7] = molecular target: T3, Somatostatin receptor type 4; assay: In vitro inhibition of [125I][Leu8,D-Trp22,Tyr25] somatostatin 28 binding to human somatostatin receptor type 4 expressed in CCL39 cells; (n=3); assay type: cell-based
# Procedure, shortened: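 Membrane pellets from CCL39 cells stably expressing hsst4 were sectioned onto slides for receptor autoradiography. Full displacement of the universal somatostatin radioligand used unlabeled peptide at 0.1–1000 nM, with somatostatin 28 run in parallel at the same concentrations. Values are mean ± SD.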
# [8] = molecular target: Somatostatin receptor type 5 (Homo sapiens, UniProt P35346); assay: In vitro inhibition of [125I][Leu8,D-Trp22,Tyr25] somatostatin 28 binding to human somatostatin receptor type 5 expressed in CHO-K1 cells; (n=3); assay type: cell-based
# Somatostatin receptor type 5, sequence (P35346 whole entry): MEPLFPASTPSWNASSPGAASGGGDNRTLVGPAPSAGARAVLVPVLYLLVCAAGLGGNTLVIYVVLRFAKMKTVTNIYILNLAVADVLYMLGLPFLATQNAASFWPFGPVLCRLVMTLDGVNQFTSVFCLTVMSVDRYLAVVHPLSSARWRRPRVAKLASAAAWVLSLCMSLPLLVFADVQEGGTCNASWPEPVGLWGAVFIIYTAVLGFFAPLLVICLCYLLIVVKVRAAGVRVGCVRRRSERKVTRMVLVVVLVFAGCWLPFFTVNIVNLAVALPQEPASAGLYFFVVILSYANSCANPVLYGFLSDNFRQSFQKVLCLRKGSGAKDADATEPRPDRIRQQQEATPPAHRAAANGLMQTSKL
# [9] = molecular target: T4, Somatostatin receptor type 2; assay: Relative effective concentration against human somatostatin receptor type 2 expressed in CHO cells; (n=3); assay type: cell-based
# Procedure, shortened: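 Dual-tracer internalization in CHO cells stably expressing N-terminally tagged hsst2 (90000–120000 cells/well, plated the day before). Acid wash at pH 5 removed surface-bound activity; nonspecific uptake was taken with 5 µM TOC; triplicates. EC50 is expressed relative to [125I]TOC.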
# [10] = molecular target: T1, Somatostatin receptor type 3; assay: In vitro inhibition of [125I][Leu8,D-Trp22,Tyr25] somatostatin 28 binding to human somatostatin receptor type 3 expressed in CCL39 cells; (n=2); assay type: cell-based
# Procedure, shortened: (§1)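 Receptor autoradiography on sections of cell membrane pellets from CHO-K1 (sst1, sst5) or CCL39 (sst2–4) cells stably expressing the human subtype. Full displacement of [125I][Leu8,D-Trp22,Tyr25]somatostatin 28 by unlabeled peptide, 0.1–1000 nM, with somatostatin 28 run in parallel as control. IC50 derived by computer-assisted image analysis, quantified against cross-calibrated [125I] tissue standards.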
# [11] = molecular target: T2, Somatostatin receptor type 1; assay: In vitro inhibitory concentration against somatostatin receptor type 1 expressed in CHO-K1 cells using [125I][Leu8,D-Trp22,Tyr25] somatostatin 28 as radioligand; (n=2); assay type: cell-based; procedure, shortened: as §1
# [12] = molecular target: T3, Somatostatin receptor type 4; assay: In vitro inhibition of [125I][Leu8,D-Trp22,Tyr25] somatostatin 28 binding to human somatostatin receptor type 4 expressed in CCL39 cells; (n=2); assay type: cell-based; procedure, shortened: as §1
# [13] = molecular target: Somatostatin receptor type 2 (Rattus norvegicus) (UniProt P30680); assay: In vivo tumor accumulation was determined in nude mice bearing rat pancreatic AR42J tumor cell expressed with somatostatin receptor type 2;60 min p.i.; (n=3-5); assay type: functional, organism-based; details: AR-42J, tested as the 123I-labelled form
# Somatostatin receptor type 2 (Rattus norvegicus), sequence (P30680 whole entry): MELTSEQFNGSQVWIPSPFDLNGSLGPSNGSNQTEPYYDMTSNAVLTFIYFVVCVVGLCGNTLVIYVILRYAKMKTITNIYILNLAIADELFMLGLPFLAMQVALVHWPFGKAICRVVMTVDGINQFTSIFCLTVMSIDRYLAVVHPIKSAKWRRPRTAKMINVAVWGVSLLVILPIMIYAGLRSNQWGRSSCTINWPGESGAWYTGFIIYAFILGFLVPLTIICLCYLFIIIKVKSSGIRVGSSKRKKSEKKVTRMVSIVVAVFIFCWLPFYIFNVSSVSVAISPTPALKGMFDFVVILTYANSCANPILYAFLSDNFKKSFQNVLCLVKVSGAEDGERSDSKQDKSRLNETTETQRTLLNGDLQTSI
# Procedure, shortened: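 Female Swiss nu/nu mice, 6–8 weeks, were inoculated s.c. in the flank with (2.5–5) × 10⁶ AR42J cells in serum-free RPMI 1640 and used after 10 days (tumors 150–500 mg). About 370 kBq of radioiodinated peptide in 100 µL PBS pH 7.4 was given i.v. into the tail vein. Tumor was excised 60 min p.i. and gamma-counted; results are % ID/g.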
# T1 sequence (P32745 whole entry): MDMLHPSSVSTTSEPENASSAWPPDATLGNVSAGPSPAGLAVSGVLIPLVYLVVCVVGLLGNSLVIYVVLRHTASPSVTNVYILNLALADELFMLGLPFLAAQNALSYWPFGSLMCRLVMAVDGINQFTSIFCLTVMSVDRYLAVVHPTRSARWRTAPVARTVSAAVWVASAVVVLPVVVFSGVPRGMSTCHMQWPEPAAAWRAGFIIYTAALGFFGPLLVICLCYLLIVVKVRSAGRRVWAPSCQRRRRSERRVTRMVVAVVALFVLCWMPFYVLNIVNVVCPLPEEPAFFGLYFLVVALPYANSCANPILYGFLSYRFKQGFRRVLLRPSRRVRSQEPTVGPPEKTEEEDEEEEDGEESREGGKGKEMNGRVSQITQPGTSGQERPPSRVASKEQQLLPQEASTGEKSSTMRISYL
IC50 [4],IC50 [5],IC50 [6],IC50 [7],IC50 [8],EC50 ([9]; cho),Molecule,also measured
0.95 nM,> 10000 nM,823 nM,823 nM,327 nM,–,C[C@@H](O)[C@H](NC(=O)[C@@H]1CSSC[C@H](NC(=O)[C@@H](Cc2ccccc2)NC[C@]2(O)OC[C@H](O)[C@@H](O[C@@H]3O[C@@H](CO)[C@@H](O[C@@H]4O[C@@H](CO)[C@@H](O)[C@H](O)[C@@H]4O)[C@H](O)[C@@H]3O)[C@@H]2O)C(=O)N[C@@H](Cc2ccc(O)c(I)c2)C(=O)N[C@H](Cc2c[nH]c3ccccc23)C(=O)N[C@@H](CCCCN)C(=O)N[C@@H]([C@@H](C)O)C(=O)N1)C(=O)O,–
1.1 nM,> 10000 nM,210 nM,> 1000 nM,110 nM,–,C[C@@H](O)[C@H](CO)NC(=O)[C@@H]1CSSC[C@H](NC(=O)[C@@H](Cc2ccccc2)NC[C@]2(O)OC[C@H](O)[C@@H](O[C@@H]3O[C@@H](CO)[C@@H](O[C@@H]4O[C@@H](CO)[C@@H](O)[C@H](O)[C@@H]4O)[C@H](O)[C@@H]3O)[C@@H]2O)C(=O)N[C@@H](Cc2ccc(O)c(I)c2)C(=O)N[C@H](Cc2c[nH]c3ccccc23)C(=O)N[C@@H](CCCCN)C(=O)N[C@@H]([C@@H](C)O)C(=O)N1,–
–,–,–,–,–,1 nM,C[C@@H](O)[C@H](CO)NC(=O)[C@@H]1CSSC[C@H](NC(=O)[C@H](N)Cc2ccccc2)C(=O)N[C@@H](Cc2ccc(O)c([125I])c2)C(=O)N[C@H](Cc2c[nH]c3ccccc23)C(=O)N[C@@H](CCCCN)C(=O)N[C@@H]([C@@H](C)O)C(=O)N1,–
–,–,–,–,–,1.81 nM,C[C@@H](O)[C@H](NC(=O)[C@@H]1CSSC[C@H](NC(=O)[C@@H](Cc2ccccc2)NC[C@]2(O)OC[C@H](O)[C@@H](O[C@@H]3O[C@@H](CO)[C@@H](O[C@@H]4O[C@@H](CO)[C@@H](O)[C@H](O)[C@@H]4O)[C@H](O)[C@@H]3O)[C@@H]2O)C(=O)N[C@@H](Cc2ccc(O)c([123I])c2)C(=O)N[C@H](Cc2c[nH]c3ccccc23)C(=O)N[C@@H](CCCCN)C(=O)N[C@@H]([C@@H](C)O)C(=O)N1)C(=O)O,–
1.2 nM,> 10000 nM,243 nM,> 1000 nM,75 nM,–,C[C@@H](O)[C@H](CO)NC(=O)[C@@H]1CSSC[C@H](NC(=O)[C@@H](Cc2ccccc2)NC[C@]2(O)OC[C@H](O)[C@@H](O[C@@H]3O[C@@H](CO)[C@@H](O)[C@H](O)[C@@H]3O)[C@@H]2O)C(=O)N[C@@H](Cc2ccc(O)c(I)c2)C(=O)N[C@H](Cc2c[nH]c3ccccc23)C(=O)N[C@@H](CCCCN)C(=O)N[C@@H]([C@@H](C)O)C(=O)N1,–
–,–,–,–,–,2.13 nM,C[C@@H](O)[C@H](NC(=O)[C@@H]1CSSC[C@H](NC(=O)[C@@H](Cc2ccccc2)NC[C@]2(O)OC[C@H](O)[C@@H](O[C@@H]3O[C@@H](CO)[C@@H](O)[C@H](O)[C@@H]3O)[C@@H]2O)C(=O)N[C@@H](Cc2ccc(O)c([123I])c2)C(=O)N[C@H](Cc2c[nH]c3ccccc23)C(=O)N[C@@H](CCCCN)C(=O)N[C@@H]([C@@H](C)O)C(=O)N1)C(=O)O,–

# The remaining lines, values behind:
Molecule,IC50 [4],IC50 [5],IC50 [6],IC50 [7],IC50 [8],EC50 ([9]; cho),also measured
C[C@H](O)[C@@H](CO)NC(=O)[C@@H]1CSSC[C@H](NC(=O)[C@H](N)Cc2ccccc2)C(=O)N[C@@H](Cc2ccc(O)c(I)c2)C(=O)N[C@H](Cc2c[nH]c3ccccc23)C(=O)N[C@@H](CCCCN)C(=O)N[C@@H]([C@@H](C)O)C(=O)N1,–,–,–,–,–,–,IC50 [1]: 186 nM; IC50 [2]: > 1000 nM; IC50 [3]: 729 nM
C[C@H](O)[C@@H](CO)NC(=O)[C@@H]1CSSC[C@H](NC(=O)[C@H](N)Cc2ccccc2)C(=O)N[C@@H](Cc2ccc(O)cc2)C(=O)N[C@H](Cc2c[nH]c3ccccc23)C(=O)N[C@@H](CCCCN)C(=O)N[C@@H]([C@@H](C)O)C(=O)N1,–,–,–,–,–,–,IC50 [10]: 330 nM; IC50 [11]: > 1000 nM; IC50 [12]: 346 nM
C[C@@H](O)[C@H](NC(=O)[C@@H]1CSSC[C@H](NC(=O)[C@@H](Cc2ccccc2)NC[C@@]2(O)OC[C@@H](O)[C@@H](O)[C@@H]2O)C(=O)N[C@@H](Cc2ccc(O)c(I)c2)C(=O)N[C@H](Cc2c[nH]c3ccccc23)C(=O)N[C@@H](CCCCN)C(=O)N[C@@H]([C@@H](C)O)C(=O)N1)C(=O)O,2 nM,> 1000 nM,> 1000 nM,1030 nM,521 nM,–,–
C[C@@H](O)[C@H](NC(=O)[C@@H]1CSSC[C@H](NC(=O)[C@H](N)Cc2ccccc2)C(=O)N[C@@H](Cc2ccc(O)c([123I])c2)C(=O)N[C@H](Cc2c[nH]c3ccccc23)C(=O)N[C@@H](CCCCN)C(=O)N[C@@H]([C@@H](C)O)C(=O)N1)C(=O)O,–,–,–,–,–,–,EC50 [9]: 1.7 nM
C[C@@H](O)[C@H](NC(=O)[C@@H]1CSSC[C@H](NC(=O)[C@@H](Cc2ccccc2)NC[C@]2(O)OC[C@H](O)[C@@H](O[C@@H]3O[C@@H](CO)[C@@H](O)[C@H](O)[C@@H]3O)[C@@H]2O)C(=O)N[C@@H](Cc2ccc(O)c(I)c2)C(=O)N[C@H](Cc2c[nH]c3ccccc23)C(=O)N[C@@H](CCCCN)C(=O)N[C@@H]([C@@H](C)O)C(=O)N1)C(=O)O,0.78 nM,> 10000 nM,757 nM,797 nM,210 nM,–,–
C[C@@H](O)[C@H](CO)NC(=O)[C@@H]1CSSC[C@H](NC(=O)[C@@H](Cc2ccccc2)NC[C@]2(O)OC[C@H](O)[C@@H](O[C@@H]3O[C@@H](CO)[C@@H](O[C@@H]4O[C@@H](CO)[C@@H](O)[C@H](O)[C@@H]4O)[C@H](O)[C@@H]3O)[C@@H]2O)C(=O)N[C@@H](Cc2ccc(O)c([123I])c2)C(=O)N[C@H](Cc2c[nH]c3ccccc23)C(=O)N[C@@H](CCCCN)C(=O)N[C@@H]([C@@H](C)O)C(=O)N1,–,–,–,–,–,1.01 nM,–
C[C@@H](O)[C@H](CO)NC(=O)[C@@H]1CSSC[C@H](NC(=O)[C@@H](Cc2ccccc2)NC[C@]2(O)OC[C@H](O)[C@@H](O[C@@H]3O[C@@H](CO)[C@@H](O)[C@H](O)[C@@H]3O)[C@@H]2O)C(=O)N[C@@H](Cc2ccc(O)c([123I])c2)C(=O)N[C@H](Cc2c[nH]c3ccccc23)C(=O)N[C@@H](CCCCN)C(=O)N[C@@H]([C@@H](C)O)C(=O)N1,–,–,–,–,–,1.12 nM,–
C[C@@H](O)[C@H](CO)NC(=O)[C@@H]1CSSC[C@H](NC(=O)[C@@H](Cc2ccccc2)NC[C@]2(O)OC[C@H](O)[C@@H](O)[C@@H]2O)C(=O)N[C@@H](Cc2ccc(O)c([123I])c2)C(=O)N[C@H](Cc2c[nH]c3ccccc23)C(=O)N[C@@H](CCCCN)C(=O)N[C@@H]([C@@H](C)O)C(=O)N1,–,–,–,–,–,1.43 nM,–
C[C@@H](O)[C@@H]1NC(=O)[C@H](CCCCN)NC(=O)[C@@H](Cc2c[nH]c3ccccc23)NC(=O)[C@H](Cc2ccc(O)c(I)c2)NC(=O)[C@@H](NC(=O)[C@@H](Cc2ccccc2)NC[C@]2(O)OC[C@H](O)[C@@H](O)[C@@H]2O)CSSC[C@@H](C(=O)N[C@H](CO)[C@@H](C)O)NC1=O,2.2 nM,> 1000 nM,357 nM,837 nM,64 nM,–,–
GALLIUM OXODOTREOTIDE,0.2 nM,> 10000 nM,> 1000 nM,300 nM,377 nM,–,–
C[C@@H](O)[C@H](NC(=O)[C@@H]1CSSC[C@H](NC(=O)[C@@H](Cc2ccccc2)NC[C@H]2O[C@H](O)[C@H](O)[C@@H](O)[C@@H]2O)C(=O)N[C@@H](Cc2ccc(O)c(I)c2)C(=O)N[C@H](Cc2c[nH]c3ccccc23)C(=O)N[C@@H](CCCCN)C(=O)N[C@@H]([C@@H](C)O)C(=O)N1)C(=O)O,–,–,–,–,–,–,ID/g [13]: 20.5%

# — ChEMBL document CHEMBL1143592, “N-terminal sugar conjugation and C-terminal Thr-for-Thr(ol) exchange in radioiodinated Tyr3-octreotide: effect on cellular ligand trafficking in vitro and tumor accumulation in vivo” (J Med Chem, 2005)
